Consider three molecules from publication PMC4229023 (Biomacromolecules, 2014).

Molecules are shown by their SMILES.

Data set [1] is described as follows: Maximum tolerated dose study. The format is in vivo, CD-1 mice. Put shortly: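 Body weight and survival were checked daily for 2 weeks. MTD was taken as the highest dose causing neither more than 15% body-weight loss nor any death within 2 weeks.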
The nature of data set [2]: Plasma pharmacokinetics. Particulars: 5 mg DOX/kg i.v., female BALB/c mice. The format is in vivo.
In data set [3] the test system is 4T1.2 mouse breast cancer cell line. As to the kind of experiment: MTT cytotoxicity. The format is cell-based. Particulars: 4T1.2 cells.
Data set [4] relates to HCT-116 human colon carcinoma cell line. As to the kind of experiment: MTT cytotoxicity. The format is cell-based. The conditions noted are these: HCT-116 cells.
Data set [5] concerns PC-3 xenografts. The conditions noted are these: cited from earlier work.

One may read the Cmax as the maximum level reached in the sampled fluid or tissue. By Vd is commonly meant a proportionality between amount in the body and measured concentration, not a real space. Read a high Vd as wide distribution into tissue. In the case of `COc1cccc2c1C(=O)c1c(O)c3c(c(O)c1C2=O)C[C@@](O)(C(=O)CO)C[C@@H]3O[C@H]1C[C@H](N)[C@H](O)[C@H](C)O1` [DOX, Doxorubicin], the tolerability result in data set [1] (10 mg/kg DOX) is “well tolerated”. In addition, the “decrease in the body weight” value in data set [1] (15 mg DOX/kg) was above 15%. The Animal death entry in data set [1] (15 mg DOX/kg i.v., n = 4, listed as free DOX) was “death of all treated mice”. For the same molecule, the “maximum tolerated dose (MTD)” value in data set [1] (DOX dose, single i.v. dose, female CD-1 mice, 2 weeks) was around 10 mg/kg. Besides, in data set [2], the Cmax came to 3.59 µg/mL and the volume of distribution (Vd) stood at 7.34 L/kg. This molecule also showed a T1/2 in data set [2] (noncompartmental) of 1.74 h. Further, the AUC0-inf in data set [2] (plasma) is 3.43 µg·h/mL.
`CC(C)=CCC/C(C)=C/CC/C(C)=C/CSc1ccccc1C(=O)O` [FTS, S-trans, trans-farnesylthiosalicylic acid]: the “cytotoxicity of drug-free carriers and FTS” value in data set [3] and in data set [4] was “inhibited the tumor cell growth in a concentration-dependent manner” throughout.
On to `CCCCCCCCCCCCCCCCCCN1C(=CC=CC=CC2=[N+](CCCCCCCCCCCCCCCCCC)c3ccccc3C2(C)C)C(C)(C)c2ccccc21.[O-][Cl+3]([O-])([O-])[O-]` [free DiD dye, 1,1′-dioctadecyl-3,3,3′,3′-tetramethylindodicarbocyanine perchlorate], for which, in data set [5], the “tumor accumulation (NIRF imaging)” value is given as “No obvious tumor accumulation”.
